Screening results: PubChem, Sanford-Burnham Center for Chemical Genomics
In the library only some 0.79% were active in any assay of this set; here they are far more common.
mIAP inh: mouse IAP inhibition; purified mouse IAP, CDP-Star luminescence, 30 min; inhibition, % at 10 µM; 330,000 tested, 0.2% active; AID 2806;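 active means inhibition of at least 40% at 10 µM in the primary screen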;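 further: plate controls were DMSO with enzyme for no effect and no enzyme wells for full effect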
mIAP act: increases mouse intestinal alkaline phosphatase activity | muIAP, CDP-Star luminescence, 30 min; stronger effect = higher value; 1 = vehicle-only enzyme signal, 0 = enzyme-free wells | activation factor at 10 µM | 330,000 tested, 0.24% active | AID 2805;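 active means activation factor of at least 2 at 20 µM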
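System: mouse IAP enzyme. Reagent: CDP-Star chemiluminescent phosphatase substrate. Benchmarks: DMSO wells, no-enzyme wells. Times: 30 min enzyme-substrate-compound incubation at room temperature. Detection: luminescence from enzymatic CDP-Star hydrolysis. Doses: test compounds delivered from DMSO solution.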
hIAP act: increases human intestinal alkaline phosphatase activity; P09923; purified human IAP, CDP-Star luminescence, 30 min; stronger effect = higher value; 1 = vehicle-only enzyme, 0 = enzyme-free background; activation factor at 10 µM; 330,000 tested, 0.16% active;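 active means activation factor of the enzyme at least 2-fold when tested at 20 µM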
Target sequence (P09923 whole entry, looked up): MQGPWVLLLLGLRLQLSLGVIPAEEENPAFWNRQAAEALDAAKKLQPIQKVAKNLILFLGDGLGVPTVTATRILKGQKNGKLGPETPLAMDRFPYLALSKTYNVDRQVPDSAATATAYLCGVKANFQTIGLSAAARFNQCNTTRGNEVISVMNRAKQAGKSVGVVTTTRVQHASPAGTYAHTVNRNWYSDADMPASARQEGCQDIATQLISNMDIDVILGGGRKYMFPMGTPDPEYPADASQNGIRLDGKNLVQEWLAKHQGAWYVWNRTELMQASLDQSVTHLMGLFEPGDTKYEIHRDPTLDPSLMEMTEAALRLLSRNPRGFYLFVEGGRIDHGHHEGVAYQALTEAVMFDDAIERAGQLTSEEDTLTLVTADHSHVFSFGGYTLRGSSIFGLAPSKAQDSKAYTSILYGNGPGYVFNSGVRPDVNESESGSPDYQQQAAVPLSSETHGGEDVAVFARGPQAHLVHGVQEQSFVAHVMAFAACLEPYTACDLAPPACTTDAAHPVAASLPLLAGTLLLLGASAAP
hIAP block: blocks human intestinal alkaline phosphatase; 330,000 tested, 0.12% active; purified IAP, CDP-Star luminescence, 30 min; inhibition, % at 10 µM; P09923; AID 2544;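 active means inhibition reaching a set limit with compound at 10 µM in the primary screen, cut at about 35% in these data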;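 further: plate controls were DMSO wells with enzyme for no effect and no-enzyme buffer wells for full effect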
bIAP act: increases bovine intestinal alkaline phosphatase activity; AID 1016; activation factor at 20 µM; 200,000 tested, 0.17% active; purified bovine IAP, CDP-star luminescence, 30 min; stronger effect = higher value; fold of DMSO-control signal, blank-subtracted;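 active means activation factor of 2 or more at 20 µM, a signal rise over negative controls twice the positive control's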
bIAP inh: intestinal alkaline phosphatase (bovine) inhibition. purified bovine IAP, CDP-star luminescence, 30 min. inhibition, % at 20 µM. 190,000 tested, under 10 active;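 active means over 50% inhibition of intestinal alkaline phosphatase at 20 µM in the single-dose screen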
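Assay system – bovine IAP enzyme · Quantity – bovine IAP at 1/65,000,000 final dilution · Detection – CDP-star luminescence signal · Times – 30 min reaction at room temperature · Also added – CDP-star substrate at 30 µM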
* = called active by the depositor; . = not tested or not shown.

SMILES	mIAP inh	mIAP act	hIAP act	hIAP block	bIAP act	bIAP inh
CCOC(=O)c1cccc(-n2c(C)cc(C=O)c2C)c1	-8	1.1	1	-4	1	-2
O=C(Nc1cccc(Cl)c1)NC1CCN(C2CCCCC2)C1 (stereo not drawn)	-132	2.3*	1.1	-8	.	.
C=C1CCN([C@@H](CC(C)C)C(=O)NCc2ccc(Cl)c(Cl)c2)S(=O)(=O)c2ccccc21	-19	1.2	0.76	24	.	.
O=c1nc2n(c3c4c(sc13)CCC4)CCC2	-6	1.1	0.9	10	1	2
CCN1C(=O)/C(=C/C=C2/SCCN2C)SC1=S	48*	0.52	0.91	9	0.9	13
O=C(CC(=O)c1ccccc1)Nc1ccccc1	5	0.95	0.93	7	.	.
CCOC(=O)c1cccc(NC(=O)Nc2ccc(OCC)cc2)c1	-191	2.9*	1.1	-8	0.9	8
CN(C)c1ccc(S(=O)(=O)NCC(=O)NCc2ccccc2)cc1[N+](=O)[O-]	3	0.97	0.89	11	.	.
CCOC(=O)c1cnc(-n2nc(C)cc2C)nc1NNc1nc(-c2ccccc2)cc(-c2ccccc2)n1	11	0.89	0.94	6	0.9	12
C=C1CCN([C@@H](CC(C)C)C(=O)NCc2ccc(Cl)cc2)S(=O)(=O)c2ccccc21	46*	0.54	0.88	12	.	.
COC(=O)c1sc(NC(=O)CSc2nc3cccnc3n2C2CCCCC2)nc1C	8	0.92	1	-4	1.1	-10
COc1ccc(C2=NOC(Cn3nc(-c4ccccc4)cc3C(=O)NCc3ccccc3OC)C2)cc1 (stereo not drawn)	-107	2.1*	1	0	.	.
COC(=O)C(C(=O)OC)c1ncc(C(F)(F)F)cc1Cl	-4	1	0.92	8	2.2*	-124
O=C(Nc1cccc(Cl)c1)NC1(C(=O)NCc2cccs2)CCCCC1	-121	2.2*	1.1	-14	1.1	-6
COc1cccc(/C=N/NC(=O)c2cnccn2)c1	5	0.95	0.85	15	2.2*	-121
Cc1ccc(SCCNC(=S)Nc2ccccc2)cc1	-115	2.2*	1.3	-27	0.6	37
Cc1ccc(S(=O)(=O)/N=C2/NC(=O)/C(=C/c3ccc(Br)o3)S2)cc1	31	0.69	0.78	22	1	-4
CC(C)(C)OC(=O)N1CCN(C(=O)c2[nH]cnc2C(=O)N[C@@H](Cc2ccccc2)C(=O)OCc2ccccc2)CC1	13	0.87	1.3	-33	.	.
Cc1ccccc1N(C(=O)c1csnn1)C(C(=O)NC(C)(C)C)c1ccncc1 (stereo not drawn)	-14	1.1	0.87	13	0.9	9
CC(C)c1nc2oc3c(NCCO)ncnc3c2c2c1COC(C)(C)C2	8	0.92	1.1	-6	.	.
C[C@H]1CN([C@@H](C)CO)C(=O)c2cccc(NC(=O)Nc3ccc(C(F)(F)F)cc3)c2O[C@@H]1CN(C)S(=O)(=O)c1ccc(Cl)cc1	-111	2.1*	1	-2	.	.
CC[C@H](C)[C@@H](C(=O)NCCCCCCCCCCC(=O)N1CCN(C(=O)OC(C)(C)C)CC1)n1cc(CCCCCNC(=O)OC(C)(C)C)nn1	-150	2.5*	0.99	0	.	.
COc1ccc(CCNC(=O)c2cc(-c3ccc(Cl)c(Cl)c3)oc2C)cc1	-243	3.4*	0.93	7	1.1	-9
Cn1c(CNC(=O)CNC(=O)c2cccc(F)c2)cc(=O)n(C)c1=O	-3	1	0.97	3	.	.
Cc1c(Cl)cnc(NC(=O)CSc2nncs2)c1Cl	6	0.94	1	-1	0.8	17
SMILES	mIAP inh	mIAP act	hIAP act	hIAP block	bIAP act	bIAP inh
Cc1ccc(NC(=S)NC2CC3CCC(C2)N3Cc2ccco2)cc1C (stereo not drawn)	-42	1.4	1.2	-19	1	0
O=C(NCCN1CCN(Cc2ccccc2)CC1)Nc1cc(Cl)cc(Cl)c1	-102	2*	1	-4	.	.
Cc1cc(/C=N/n2cnnc2)c(C)n1-c1ccc(OCc2ccc(Cl)cc2Cl)cc1	-18	1.2	1.2	-23	2.5*	-148
CCOc1ccc(OCCC(=O)NNC(=O)c2ccncc2)cc1	-5	1.1	0.91	9	.	.
COc1ccc(OC)c(CN2CCCC(C(=O)c3ccccc3SC)C2)c1 (stereo not drawn)	2	0.98	0.82	18	0.9	11
CCOC(=O)c1cc(-c2ccccc2)n(CC(=O)Nc2ccc(OCC)cc2)c1C	-34	1.3	0.98	2	0.8	17
COc1ccccc1NS(=O)(=O)c1cc(NC(=O)CCc2nc3ccccc3c(=O)[nH]2)ccc1C	1	0.99	1	-2	.	.
O=C(CSc1ncn[nH]1)Nc1ccc2c(c1)CCC2	4	0.96	1.3	-31	0.9	8
Cc1c(C(=O)O)sc2nc3n(c(=O)c12)CCC(C)CC3 (stereo not drawn)	41*	0.59	1.1	-14	1.1	-5
O=C(Cn1c(CO)nc2ccccc21)Nc1ccccc1Cl	-1	1	0.98	2	0.9	5
COc1ccc2nc(NC(=O)CCNS(=O)(=O)c3ccc4c(c3)oc(=O)n4C)sc2c1	4	0.96	0.8	20	1.1	-12
O=C(Nc1cccc(Cl)c1)C1C2CCC3C(CCC21)C3(Cl)Cl (stereo not drawn)	-188	2.9*	0.9	10	0.9	14
Cc1c(Cl)cccc1NC(=S)NCc1ccccc1Cl	-169	2.7*	1	-1	1.1	-6
O=C1S/C(=C\c2cccs2)C(=O)N1c1ccc(O)cc1	6	0.94	1.2	-17	.	.
COc1ccc(-n2c(C)nc3cc(C(=O)N4CCOCC4)ccc32)cc1	-9	1.1	1.1	-11	1.1	-15
COc1ccccc1NC(=O)CN1CCN(C2c3ccccc3-c3ccccc32)CC1	-9	1.1	1.1	-10	2*	-96
O=C1Nc2ccc(S(=O)(=O)NCc3ccccn3)c3cccc1c23	1	0.99	0.94	6	1	4
CCCc1ccc(C(C)NC(=S)NCc2ccc(F)cc2)cc1 (stereo not drawn)	-196	3*	1.5	-46	.	.
O=C(Nc1ccc(Br)cc1)Nc1ccccc1F	-117	2.2*	1.1	-12	0.9	12
FC(F)(F)c1ccc(NC(=S)NCc2ccccc2)cc1	-100	2*	1.1	-10	0.9	13
CCCCCCCCCCSc1n[nH]c(NC(C)=O)n1	-114	2.1*	1.1	-8	3.3*	-234
COc1cccc(C2CN(c3ccc(F)cc3F)N=C2c2cccs2)c1OC (stereo not drawn)	-104	2*	1	-3	0.9	10
COc1ccc(CNC(=O)Nc2cccc3ccccc23)cc1	-106	2.1*	0.95	5	1.2	-21
O=C(c1ccc2nc(-c3ccco3)c(-c3ccco3)nc2c1)N1CCN(c2ccccc2)CC1	16	0.84	1	-5	1	1
CC(C)CNC(=O)NC1(C(F)(F)F)Oc2ccccc2O1	0	1	0.89	11	1.1	-11
Cc1ccc(S(=O)(=O)Nc2cccc(-n3cnnn3)c2)cc1C(=O)O	7	0.93	0.92	8	.	.
c1cc2c(cc1-c1cnc3n1CCC3)OCCO2	-7	1.1	0.91	10	1	0
COc1cc(CNCc2ccccn2)ccc1OCc1ccc(Cl)c(Cl)c1	-20	1.2	1.2	-21	2.4*	-142
